Paper PMC3076536 (Journal of the American Chemical Society, 2011)

How the values were obtained:
GSK3α [1] = target: T1, GSK3α (Homo sapiens, UniProt P49840); assay: Radioactive [γ-33P]ATP kinase activity assay, GSK3α; format: biochemical
Procedure, shortened: (§1)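 Commercial human kinase and substrate were used, except the PAK1 kinase domain (residues 249–545), which was expressed and purified in-house. Serial inhibitor concentrations were preincubated 15 min with kinase and substrate in 20 mM MOPS pH 7.0, 30 mM MgCl₂, 0.8 μg/μL BSA and 5% DMSO. The reaction was started with ATP (final 100 μM) plus [γ-³³P]ATP. Reactions were spotted on P81 paper, washed and scintillation-counted. IC50 was the concentration giving background-corrected CPM at 50% of control.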

[2] = target: PAK1 kinase domain (residues 249 to 545) (Homo sapiens, UniProt Q13153); assay: Radioactive [γ-33P]ATP kinase activity assay, PAK1; format: biochemical; settings: read-out: IC50 PAK1; 100 μM ATP
Sequence of PAK1 kinase domain (residues 249 to 545) (Q13153 249-545): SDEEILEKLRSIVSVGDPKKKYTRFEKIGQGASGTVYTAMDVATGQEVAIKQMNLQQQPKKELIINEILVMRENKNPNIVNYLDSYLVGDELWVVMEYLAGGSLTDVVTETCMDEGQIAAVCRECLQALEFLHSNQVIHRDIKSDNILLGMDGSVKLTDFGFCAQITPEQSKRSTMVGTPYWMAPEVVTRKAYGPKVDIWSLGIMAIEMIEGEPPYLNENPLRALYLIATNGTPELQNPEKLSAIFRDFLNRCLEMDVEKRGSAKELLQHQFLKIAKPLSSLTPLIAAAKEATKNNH
Procedure, shortened: as §1

PIM1 [3] = target: T2, PIM1 (Homo sapiens, UniProt P11309); assay: Radioactive [γ-33P]ATP kinase activity assay, PIM1; format: biochemical; settings: read-out: IC50 PIM1; 100 μM ATP
T2 sequence (P11309 whole entry): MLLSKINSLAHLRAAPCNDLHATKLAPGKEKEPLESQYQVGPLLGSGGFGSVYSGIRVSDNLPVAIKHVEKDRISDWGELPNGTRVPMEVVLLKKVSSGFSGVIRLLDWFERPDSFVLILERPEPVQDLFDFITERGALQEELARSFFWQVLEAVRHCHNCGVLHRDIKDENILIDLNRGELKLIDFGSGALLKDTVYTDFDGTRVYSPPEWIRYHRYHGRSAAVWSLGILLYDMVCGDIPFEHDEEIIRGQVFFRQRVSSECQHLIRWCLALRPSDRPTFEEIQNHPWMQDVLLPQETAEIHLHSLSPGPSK
Procedure, shortened: as §1

DAPK1 = DAPK1 (Homo sapiens, UniProt P53355); assay: Radioactive [γ-33P]ATP kinase activity assay, DAPK1; format: biochemical; settings: read-out: IC50 DAPK1; 100 μM ATP
Sequence of DAPK1 (P53355 whole entry): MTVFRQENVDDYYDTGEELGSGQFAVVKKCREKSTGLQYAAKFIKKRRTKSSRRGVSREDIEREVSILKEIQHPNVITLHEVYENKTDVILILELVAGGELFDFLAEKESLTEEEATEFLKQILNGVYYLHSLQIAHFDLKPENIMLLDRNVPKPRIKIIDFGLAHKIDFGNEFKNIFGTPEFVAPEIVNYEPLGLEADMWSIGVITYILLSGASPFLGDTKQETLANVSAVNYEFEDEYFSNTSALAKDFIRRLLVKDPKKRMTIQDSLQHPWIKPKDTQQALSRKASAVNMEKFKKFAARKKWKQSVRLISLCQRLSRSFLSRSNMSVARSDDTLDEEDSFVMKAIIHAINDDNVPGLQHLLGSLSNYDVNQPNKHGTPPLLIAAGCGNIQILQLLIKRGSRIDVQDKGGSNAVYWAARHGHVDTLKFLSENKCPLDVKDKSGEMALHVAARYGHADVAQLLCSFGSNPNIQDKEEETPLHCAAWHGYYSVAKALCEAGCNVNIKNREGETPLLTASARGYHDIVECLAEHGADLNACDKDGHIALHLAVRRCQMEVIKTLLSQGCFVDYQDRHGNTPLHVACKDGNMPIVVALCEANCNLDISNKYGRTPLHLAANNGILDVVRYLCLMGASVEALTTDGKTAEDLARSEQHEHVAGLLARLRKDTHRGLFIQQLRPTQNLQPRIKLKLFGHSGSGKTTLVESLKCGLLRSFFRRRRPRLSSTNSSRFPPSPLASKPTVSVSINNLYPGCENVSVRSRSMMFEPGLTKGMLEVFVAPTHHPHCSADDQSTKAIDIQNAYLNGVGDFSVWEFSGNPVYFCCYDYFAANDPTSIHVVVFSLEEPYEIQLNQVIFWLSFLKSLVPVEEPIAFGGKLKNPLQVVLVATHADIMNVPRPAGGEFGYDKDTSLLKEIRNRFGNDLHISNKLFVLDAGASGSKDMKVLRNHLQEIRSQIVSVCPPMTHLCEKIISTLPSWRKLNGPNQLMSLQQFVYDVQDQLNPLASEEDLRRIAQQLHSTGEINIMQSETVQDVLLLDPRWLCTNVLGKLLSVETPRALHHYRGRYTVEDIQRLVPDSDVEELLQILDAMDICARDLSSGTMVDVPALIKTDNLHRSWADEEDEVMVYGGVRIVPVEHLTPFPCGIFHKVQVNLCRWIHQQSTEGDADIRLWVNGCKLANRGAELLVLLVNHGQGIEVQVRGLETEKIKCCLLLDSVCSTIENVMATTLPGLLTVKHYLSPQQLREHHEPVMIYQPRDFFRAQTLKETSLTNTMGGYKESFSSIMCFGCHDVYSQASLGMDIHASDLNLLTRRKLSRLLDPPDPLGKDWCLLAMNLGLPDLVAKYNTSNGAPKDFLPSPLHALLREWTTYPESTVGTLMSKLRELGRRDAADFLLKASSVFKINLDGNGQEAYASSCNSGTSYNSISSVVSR
Procedure, shortened: as §1

MLCK = assay: Radioactive [γ-33P]ATP kinase activity assay, MLCK; format: biochemical, human; settings: read-out: IC50 MLCK; 100 μM ATP
Procedure, shortened: as §1

FLT4 = FLT4 (Homo sapiens, UniProt P35916); assay: Radioactive [γ-33P]ATP kinase activity assay, FLT4; format: biochemical; settings: read-out: IC50 FLT4; 100 μM ATP
Sequence of FLT4 (P35916 25-1363): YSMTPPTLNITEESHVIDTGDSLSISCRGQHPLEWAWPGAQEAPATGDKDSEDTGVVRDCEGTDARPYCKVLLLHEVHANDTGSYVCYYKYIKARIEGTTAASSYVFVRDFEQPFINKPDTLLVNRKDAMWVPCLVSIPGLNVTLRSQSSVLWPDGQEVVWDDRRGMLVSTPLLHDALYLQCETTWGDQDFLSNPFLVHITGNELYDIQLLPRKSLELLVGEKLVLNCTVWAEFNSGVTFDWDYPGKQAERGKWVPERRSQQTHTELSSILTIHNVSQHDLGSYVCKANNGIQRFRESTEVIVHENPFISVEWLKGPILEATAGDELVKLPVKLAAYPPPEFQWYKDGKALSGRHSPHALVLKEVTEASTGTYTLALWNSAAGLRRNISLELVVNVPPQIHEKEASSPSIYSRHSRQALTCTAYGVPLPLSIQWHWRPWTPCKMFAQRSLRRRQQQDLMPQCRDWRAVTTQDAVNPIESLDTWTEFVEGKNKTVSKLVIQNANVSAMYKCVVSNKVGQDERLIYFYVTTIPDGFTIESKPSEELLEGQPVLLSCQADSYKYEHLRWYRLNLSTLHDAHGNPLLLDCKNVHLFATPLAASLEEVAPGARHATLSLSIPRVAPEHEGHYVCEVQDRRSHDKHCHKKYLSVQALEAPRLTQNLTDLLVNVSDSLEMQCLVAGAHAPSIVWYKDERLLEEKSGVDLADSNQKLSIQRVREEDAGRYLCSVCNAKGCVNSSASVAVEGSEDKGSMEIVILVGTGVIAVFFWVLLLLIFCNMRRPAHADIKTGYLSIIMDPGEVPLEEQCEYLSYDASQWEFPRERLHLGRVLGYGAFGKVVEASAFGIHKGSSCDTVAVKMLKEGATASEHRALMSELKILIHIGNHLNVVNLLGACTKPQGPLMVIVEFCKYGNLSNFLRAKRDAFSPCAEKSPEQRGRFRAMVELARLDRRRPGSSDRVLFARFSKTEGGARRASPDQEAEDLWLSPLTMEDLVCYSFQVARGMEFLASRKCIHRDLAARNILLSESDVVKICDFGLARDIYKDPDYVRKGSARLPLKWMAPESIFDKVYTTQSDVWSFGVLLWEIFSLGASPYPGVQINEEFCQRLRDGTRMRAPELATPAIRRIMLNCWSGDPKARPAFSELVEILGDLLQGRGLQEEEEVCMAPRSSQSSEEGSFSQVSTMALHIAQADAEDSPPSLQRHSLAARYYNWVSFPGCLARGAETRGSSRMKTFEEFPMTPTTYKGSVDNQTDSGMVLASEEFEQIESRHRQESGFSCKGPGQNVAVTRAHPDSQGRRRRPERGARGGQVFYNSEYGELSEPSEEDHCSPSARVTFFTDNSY
Procedure, shortened: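 Radiometric assay with commercial human FLT4 and substrate. Serial inhibitor concentrations were preincubated 45 min with kinase and substrate in 20 mM MOPS pH 7.0, 30 mM MgCl₂, 0.8 μg/μL BSA and 5% DMSO. The reaction was started with ATP (final 100 μM) containing [γ-³³P]ATP. Reactions were stopped on P81 paper, washed and scintillation-counted. IC50 was the concentration giving 50% of control CPM after background correction.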

GSK3β [4] = target: T3, GSK3β (Homo sapiens, UniProt P49841); assay: Radioactive [γ-33P]ATP kinase activity assay, GSK3β; format: biochemical; settings: read-out: IC50 GSK3β; 100 μM ATP
T3 sequence (P49841 whole entry): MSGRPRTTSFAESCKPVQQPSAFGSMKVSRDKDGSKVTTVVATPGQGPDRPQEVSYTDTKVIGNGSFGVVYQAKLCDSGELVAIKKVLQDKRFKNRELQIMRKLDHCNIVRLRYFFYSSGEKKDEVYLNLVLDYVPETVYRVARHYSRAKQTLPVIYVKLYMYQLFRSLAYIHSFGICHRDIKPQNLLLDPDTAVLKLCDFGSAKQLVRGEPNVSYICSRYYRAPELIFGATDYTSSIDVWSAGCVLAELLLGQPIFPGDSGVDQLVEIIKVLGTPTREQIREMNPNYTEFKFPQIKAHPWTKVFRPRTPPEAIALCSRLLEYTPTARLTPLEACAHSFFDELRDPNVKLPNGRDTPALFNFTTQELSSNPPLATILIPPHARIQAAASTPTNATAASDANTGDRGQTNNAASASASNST
Procedure, shortened: as §1

GSK3α [5] = target: T1, GSK3α; assay: Millipore KinaseProfiler single-concentration screen, GSK3α; format: biochemical; settings: compound 10 nM, 10 μM ATP
Procedure, shortened: (§2)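 Single-concentration screen on a commercial panel of human wild-type kinases. Test compound was at 10 nM with 10 μM ATP. Only kinases whose assay concentration was at or below the inhibitor concentration were included, giving 102 kinases. Percentage kinase activity was measured in duplicate and averaged.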

PIM1 [6] = target: T2, PIM1; assay: Millipore KinaseProfiler single-concentration screen, PIM1; format: biochemical; settings: compound 10 nM, 10 μM ATP
Procedure, shortened: as §2

CLK2 = CLK2 (Homo sapiens, UniProt P49760); assay: Millipore KinaseProfiler single-concentration screen, CLK2; format: biochemical; settings: compound 10 nM, 10 μM ATP
Sequence of CLK2 (P49760 whole entry): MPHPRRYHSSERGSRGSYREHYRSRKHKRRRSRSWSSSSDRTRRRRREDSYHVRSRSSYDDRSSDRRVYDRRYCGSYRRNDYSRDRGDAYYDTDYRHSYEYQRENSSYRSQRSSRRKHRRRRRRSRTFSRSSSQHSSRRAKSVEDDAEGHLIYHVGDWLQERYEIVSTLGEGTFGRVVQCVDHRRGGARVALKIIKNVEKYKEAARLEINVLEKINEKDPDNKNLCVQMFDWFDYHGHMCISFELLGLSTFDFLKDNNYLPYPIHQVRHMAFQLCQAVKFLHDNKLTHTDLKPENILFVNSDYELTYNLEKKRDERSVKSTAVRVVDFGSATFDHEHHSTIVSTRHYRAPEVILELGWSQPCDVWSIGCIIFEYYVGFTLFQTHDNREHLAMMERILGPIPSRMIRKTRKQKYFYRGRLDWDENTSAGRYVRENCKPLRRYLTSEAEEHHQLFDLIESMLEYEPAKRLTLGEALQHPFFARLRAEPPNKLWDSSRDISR
Procedure, shortened: as §2

GSK3β [7] = target: T3, GSK3β; assay: Millipore KinaseProfiler single-concentration screen, GSK3β; format: biochemical; settings: compound 10 nM, 10 μM ATP
Procedure, shortened: as §2

[8] = test system: panels of human wild type protein kinases; assay: Millipore KinaseProfiler selectivity profile over whole panel; format: biochemical; settings: compound 10 nM, 10 μM ATP, panel of 102 kinases
Procedure, shortened: as §2

T1 sequence (P49840 whole entry, the tested form may be a part): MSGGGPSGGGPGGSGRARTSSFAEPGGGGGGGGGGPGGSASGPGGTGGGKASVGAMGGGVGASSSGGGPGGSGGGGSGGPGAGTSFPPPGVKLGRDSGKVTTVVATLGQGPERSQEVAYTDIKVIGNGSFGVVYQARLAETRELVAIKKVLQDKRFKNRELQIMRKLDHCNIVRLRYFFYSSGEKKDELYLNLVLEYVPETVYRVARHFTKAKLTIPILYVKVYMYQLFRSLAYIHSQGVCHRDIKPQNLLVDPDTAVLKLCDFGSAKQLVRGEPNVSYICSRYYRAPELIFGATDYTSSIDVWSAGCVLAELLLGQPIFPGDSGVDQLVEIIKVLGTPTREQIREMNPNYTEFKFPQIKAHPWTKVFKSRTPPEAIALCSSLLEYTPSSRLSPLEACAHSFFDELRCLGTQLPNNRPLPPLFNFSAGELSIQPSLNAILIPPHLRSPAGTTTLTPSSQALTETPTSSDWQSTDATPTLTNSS

Nc1cnc2c(c1)c1c(c3c4ccccc4[n-]c23)C(=O)NC1=O.[C-]#[O+].[Cl][Ru+3].[NH-]Cc1ccccn1 [Λ-OS1]
IC50 value ratio of GSK3α/PAK1 (GSK3α [1]; 100 μM ATP): < 0.000009 | selectivity for the α- over β-isoform of GSK3 (GSK3α [1]; IC50 ratio, 100 μM ATP): ca. 7 fold | lower IC50 value compared to respective pyridocarbazole ligand, GSK3α (GSK3α [1]; metal complex vs free ligand): 8890 fold | IC50 (GSK3α [1]; read-out: IC50 GSK3α, 100 μM ATP): 0.0009 µM | IC50 [2]: > 100 µM | IC50 (PIM1 [3]): 0.014 µM | IC50 (DAPK1): 22.8 µM | IC50 (MLCK): 0.022 µM | IC50 (FLT4): 1.18 µM | IC50 (GSK3β [4]): 0.006 µM | residual activity GSK3α (GSK3α [5]): 6% | residual activity PIM1 (PIM1 [6]): 13% | residual activity CLK2 (CLK2): 33% | residual activity GSK3β (GSK3β [7]): 58% | number of kinases out of 102 with activity higher than 75% [8]: 98
